Activity calls are given as the source filed them. The rule behind the calls is not given here.
What was measured:
MCF7 = assay: Cytotoxicity against human MCF7 cells after 48 hrs by MTT assay; type: functional, cell-based; settings: MCF7, 48 h
How it was run: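 MCF7 cells plated at 4*10⁴ cells/mL and left overnight to adhere, then exposed to a concentration series for 48 h, with DMSO vehicle, untreated cells, and 100 μM phenylarsine oxide as controls. MTT (5 mg/mL stock in PBS) was added for 2 h at 37 °C. Formazan was dissolved in DMSO and OD read at 490 nm. The best three of quadruplicate wells were used; IC50 from nonlinear regression on normalized data, ±SD.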

[1] = biological target: T1, Proteasome Macropain subunit MB1 (Homo sapiens, UniProt P28074); assay: Inhibition of 20S proteasome beta5 subunit in human Jurkat cell lysate using Suc-LLVY-AMC as substrate pretreated for 30 mins followed by substrate addition and measured after 60 mins by fluorescence assay
T1 sequence (P28074 whole entry): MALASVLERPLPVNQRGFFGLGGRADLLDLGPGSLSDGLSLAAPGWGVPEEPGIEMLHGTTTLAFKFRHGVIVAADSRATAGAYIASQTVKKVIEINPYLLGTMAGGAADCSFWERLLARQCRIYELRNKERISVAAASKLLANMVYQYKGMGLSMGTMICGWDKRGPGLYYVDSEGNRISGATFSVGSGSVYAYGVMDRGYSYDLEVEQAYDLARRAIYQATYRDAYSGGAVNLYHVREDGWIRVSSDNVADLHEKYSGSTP
How it was run: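 Lysate was preincubated with compound 30 min at 37 °C. 100 μM substrate solution was added: Suc-LLVY-AMC for β5, Suc-RLR-AMC for β2. IC50 by nonlinear regression, ±SD.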

RPMI-8226 = assay: Cytotoxicity against human RPMI8226 cells after 48 hrs by MTT assay; type: functional, cell-based; settings: RPMI-8226, 48 h
How it was run: (§1)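 MTT viability after 48 h exposure to a concentration series; MDA-MB-231 seeded at 4*10⁴ cells/mL and adhered overnight, RPMI 8226 at 4*10⁵ cells/mL and dosed immediately. MTT (5 mg/mL in PBS) added, 2 h at 37 °C; formazan dissolved in DMSO (MDA-MB-231) or DMF/SDS pH<4 (RPMI 8226); OD 490 nm.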

MDA-MB-231 = assay: Cytotoxicity against human MDA-MB-231 cells after 48 hrs by MTT assay; type: functional, cell-based; settings: MDA-MB-231, 48 h; how it was run: as §1
[2] = biological target: T2, Proteasome Macropain subunit MB1 (Homo sapiens) (UniProt P28074); assay: Inhibition of 20S proteasome beta5 subunit in human MCF7 cells using Suc-LLVY-AMC as substrate pretreated for 1 hr followed by compound washout and cell lysis prior to substrate addition measured after 1 hr by fluorescence assay; type: cell-based
T2 sequence (whole entry): T1 sequence (P28074 whole entry)
How it was run: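 Adherent MCF7 (500,000 cells/mL, overnight, ~100% confluent) dosed 1 h at 37 °C, 5% CO₂; washed twice with PBS, lysed in HEPES/Triton buffer on ice 1 h; 15 min at 37 °C, then 100 μM Suc-LLVY-AMC 1 h at 37 °C; ex 360/em 480 nm. IC50 from best three of four biological replicates per concentration.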

[3] = biological target: T3, Proteasome subunit beta type-2 (Saccharomyces cerevisiae (strain ATCC 204508 / S288c) (Baker's yeast), UniProt P25043); assay: Inhibition of yeast 20S proteasome beta2 subunit using SUC-RLR-AMC as substrate pretreated for 30 mins followed by substrate addition and measured after 60 mins by fluorescence assay
T3 sequence (P25043 whole entry): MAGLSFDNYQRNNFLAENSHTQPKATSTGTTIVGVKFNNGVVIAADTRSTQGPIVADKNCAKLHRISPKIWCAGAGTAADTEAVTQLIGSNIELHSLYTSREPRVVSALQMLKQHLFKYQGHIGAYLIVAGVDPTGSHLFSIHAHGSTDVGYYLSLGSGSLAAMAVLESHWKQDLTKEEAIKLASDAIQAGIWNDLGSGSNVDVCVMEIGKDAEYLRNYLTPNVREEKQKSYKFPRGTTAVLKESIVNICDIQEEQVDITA
How it was run: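 Fluorogenic substrate was then added (100 μM Suc-RLR-AMC solution for β2) and incubated 60 min at 37 °C; cleavage read at ex 360/em 480 nm. IC50 from nonlinear regression on normalized data, ±SD.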

[4] = biological target: T4, Proteasome subunit beta type-1 (Saccharomyces cerevisiae (strain ATCC 204508 / S288c) (Baker's yeast), UniProt P38624); assay: Inhibition of yeast 20S proteasome beta1 subunit using fluorescent substrate pretreated for 30 mins followed by substrate addition and measured after 60 mins by fluorescence assay
T4 sequence (P38624 whole entry): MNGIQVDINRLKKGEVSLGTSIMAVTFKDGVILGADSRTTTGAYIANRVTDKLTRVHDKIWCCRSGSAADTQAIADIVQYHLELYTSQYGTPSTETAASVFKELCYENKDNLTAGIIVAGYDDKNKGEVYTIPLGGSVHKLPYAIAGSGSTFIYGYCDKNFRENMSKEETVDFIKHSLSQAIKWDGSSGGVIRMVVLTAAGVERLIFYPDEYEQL

[5] = Inhibition of yeast 20S proteasome beta5 subunit using Suc-LLVY-AMC as substrate pretreated for 30 mins followed by substrate addition and measured after 60 mins by fluorescence assay; design: species or system Saccharomyces cerevisiae
How it was run: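 Purified yeast 20S proteasome at 8 μg/mL preincubated with compound 30 min at 37 °C; then 100 μM Suc-LLVY-AMC for 60 min at 37 °C; cleaved-AMC fluorescence ex 360/em 480 nm. IC50 by nonlinear regression on normalized data, confirmed in at least technical triplicate, reported ± SD.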

[6] = biological target: T5, Proteasome subunit beta type-8 (Homo sapiens, UniProt P28062); assay: Inhibition of human immunoproteasome beta5 subunit using Suc-LLVY-AMC as substrate pretreated for 30 mins followed by substrate addition and measured after 60 mins by fluorescence assay
T5 sequence (P28062 whole entry): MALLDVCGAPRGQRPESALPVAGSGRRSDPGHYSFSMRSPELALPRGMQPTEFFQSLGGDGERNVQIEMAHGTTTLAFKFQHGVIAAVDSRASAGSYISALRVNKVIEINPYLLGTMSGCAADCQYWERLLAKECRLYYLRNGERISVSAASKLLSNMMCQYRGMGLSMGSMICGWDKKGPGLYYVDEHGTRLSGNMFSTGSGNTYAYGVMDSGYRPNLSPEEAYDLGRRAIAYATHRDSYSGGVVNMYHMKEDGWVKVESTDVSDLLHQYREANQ

Compound	IC50 (MCF7) [µM]	IC50 [1] [µM]	IC50 (RPMI-8226) [µM]	IC50 (MDA-MB-231) [µM]	inhibition [2]	IC50 [3] [µM]	IC50 [4] [µM]	IC50 [5] [µM]	IC50 [6] [µM]
CC[C@H](C)[C@@H]1C(=O)O[C@H]1C(=O)N[C@@H](Cc1ccccc1)C(=O)N[C@@H](Cc1ccccc1)C(=O)OCc1ccccc1	6.25	0.0116	1.18	5.21	–	–	–	–	–
CC[C@H](C)[C@@H]1C(=O)O[C@H]1C(=O)N[C@H](C(=O)N[C@H](C(=O)OCc1ccccc1)C(C)C)C(C)(C)C	2.29	0.0228	0.748	0.699	Active	–	–	–	–
CC[C@H](C)[C@@H]1C(=O)O[C@H]1C(=O)NCC(=O)N[C@H](C(=O)OCc1ccccc1)C(C)C	2.08	0.0027	0.762	0.678	Active	–	–	–	–
CC[C@H](C)[C@@H]1C(=O)O[C@H]1C(=O)N[C@H](C(=O)N[C@@H](Cc1ccccc1)C(=O)OCc1ccccc1)C(C)C	2.75	0.0057	1.1	3.35	–	–	–	–	–
CC[C@H](C)[C@@H]1C(=O)O[C@H]1C(=O)N[C@H](C(=O)N[C@@H](CC(C)C)C(=O)OCc1ccccc1)C(C)C	0.332	0.0077	0.286	0.219	Active	–	–	–	–
CC(C)C[C@H](NC(=O)[C@H](CCc1ccccc1)NC(=O)CN1CCOCC1)C(=O)N[C@@H](Cc1ccccc1)C(=O)N[C@@H](CC(C)C)C(=O)[C@@]1(C)CO1 [CARFILZOMIB]	0.0041	–	0.0067	0.0044	–	> 1	> 1	–	–
CC(C)[C@H](NC(=O)[C@@H]1OC(=O)[C@H]1C1CCC1)C(=O)N[C@H](C(=O)OCc1ccccc1)C(C)C	> 50	0.0132	37.2	> 50	inactive	–	–	–	–
CC(C)[C@H](NC(=O)[C@@H]1OC(=O)[C@H]1C1CCCC1)C(=O)N[C@H](C(=O)OCc1ccccc1)C(C)C	50.6	0.0129	2.35	28.2	inactive	–	–	–	–
CC(C)C[C@@H]1C(=O)O[C@H]1C(=O)N[C@H](C(=O)N[C@H](C(=O)OCc1ccccc1)C(C)C)C(C)C	55.3	0.0197	33.5	30.3	inactive	–	–	–	–
CC[C@H](C)[C@@H]1C(=O)O[C@H]1C(=O)N[C@H](C(=O)N[C@H](C(=O)OCc1ccccc1)C(C)(C)C)C(C)(C)C	1.91	0.0359	1.22	0.673	–	–	–	–	–
CC[C@H](C)[C@@H]1C(=O)O[C@H]1C(=O)N[C@@H](CC(C)C)C(=O)N[C@H](C(=O)OCc1ccccc1)C(C)C	2.46	0.005	2.24	1.45	Active	–	–	–	–
CC[C@H](C)[C@@H]1C(=O)O[C@H]1C(=O)N[C@H](C(=O)N[C@H](C(=O)OCc1ccc(Cl)cc1)C(C)C)C(C)C	0.918	0.0082	0.085	0.312	–	–	–	–	–
CC[C@H](C)[C@@H]1C(=O)O[C@H]1C(=O)N[C@H](C(=O)N[C@H](C(=O)OCc1ccc(OC)cc1)C(C)C)C(C)C	0.854	0.0102	0.114	0.28	–	–	–	–	–
CC[C@H](C)[C@@H]1C(=O)O[C@H]1C(=O)N[C@H](C(=O)N[C@H](C(=O)OCC1CCCCC1)C(C)C)C(C)C	4.62	0.0187	0.303	3.22	–	–	–	–	–
CC[C@H](C)[C@@H]1C(=O)O[C@H]1C(=O)N[C@H](C(=O)N[C@H](C(=O)NCc1ccccc1)C(C)C)C(C)C	0.892	0.0036	0.32	0.885	–	2.92	1.38	0.0054	–
CC[C@H](C)[C@@H]1C(=O)O[C@H]1C(=O)N[C@H](C(=O)N[C@H](C(=O)OCC(C)C)C(C)C)C(C)C	0.664	0.0088	0.095	0.317	–	–	–	–	–
C=CCCOC(=O)[C@@H](NC(=O)[C@@H](NC(=O)[C@@H]1OC(=O)[C@H]1[C@@H](C)CC)C(C)C)C(C)C	0.523	0.0066	0.272	0.341	–	–	–	–	–
CC[C@H](C)[C@@H]1C(=O)O[C@H]1C(=O)N[C@@H](COCc1ccccc1)C(=O)N[C@H](C(=O)OCc1ccccc1)C(C)C	3.45	0.0077	1.71	2.86	Active	–	–	–	–
CC[C@H](C)[C@@H]1C(=O)O[C@H]1C(=O)N[C@H](C(=O)N[C@H](C(=O)OC)C(C)C)C(C)C	0.427	0.0159	0.268	0.312	–	–	–	–	–
CC[C@H](C)[C@@H]1C(=O)O[C@H]1C(=O)N[C@H](C(=O)N[C@H](C(=O)OCc1ccccc1)C(C)(C)C)C(C)C	1.14	0.0098	1.75	1.91	inactive	–	–	–	–
CC[C@H](C)[C@@H]1C(=O)O[C@H]1C(=O)N[C@@H](Cc1ccccc1)C(=O)N[C@H](C(=O)OCc1ccccc1)C(C)C	6.95	0.0078	2.61	3.76	Active	–	–	–	–
C=CCOC(=O)[C@@H](NC(=O)[C@@H](NC(=O)[C@@H]1OC(=O)[C@H]1[C@@H](C)CC)C(C)C)C(C)C	0.353	0.0094	0.088	0.275	–	> 10	0.779	0.0195	0.0412
CC(C)[C@H](NC(=O)[C@@H]1OC(=O)[C@H]1C1CC1)C(=O)N[C@H](C(=O)OCc1ccccc1)C(C)C	> 100	0.0076	73.9	> 100	inactive	–	–	–	–
